The series is described as follows: Toxicity liver stage against HepG2, at 10uM. The note with it: human, HepG2-A16-CD81EGFP cells; read-out: INHIBITION
In kind it is cell-based. More on the design: test concentration 10 uM, cell line HepG2-A16-CD81EGFP. The gist of the method: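 Uninfected HepG2-A16-CD81EGFP cells, 3 × 10^3 per well, 1536-well, plated on prespotted compound at 10 μM final, parasite-free screening media added to match infected plates; puromycin 10 μM positive, DMSO 0.5% negative; run in parallel with 48 h PbLuc assay at 37 °C, 5% CO2; viability by CellTiter-Glo luminescence, normalized to controls.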

For the molecule `CCN(C)c1ncnc2c1CCN(c1ccc(C)nn1)CC2`, the cytotoxicity at 10 µM is -94.7%. To `O=C(Cn1cnc2cc3c(cc21)OCCCO3)NC1CCCC1` belongs 3.92%; to `Cc1cc(C(F)(F)F)nn1CC(C)C(=O)NC(C)C` (centres undefined), 10%. Turning to `CN1CCN(CC2(O)CCN(C(=O)CCc3ccccc3F)C2)CC1` (centres undefined), the cytotoxicity at 10 µM was -2%.

Turning to `Cc1cnn(CC2CCCN2C(=O)c2n[nH]c(=O)c3ccccc23)c1` (centres undefined), the cytotoxicity at 10 µM was -21.9%.

For the molecule `CC(C)(C)c1cc(C[C@H]2CNCC[C@H]2CC(=O)Nc2ccccc2)no1`, the cytotoxicity at 10 µM is -2.4%. To `Cc1ccc(C)c(S(=O)(=O)N2CCN(C)C3(CCC(=O)N(C)CC3)C2)c1` (centres undefined) belongs 7.01%; to `O=C(NCc1cccc(N2CC=CC2)c1)NC1CC1`, 9.34%. With `CCOC(=O)[C@H]1CNC[C@@H]1C(=O)OCC` the figure was 6.1%; with `COc1cc(OC)cc(N2CCC(NCc3occc3C)C2=O)c1` (centres undefined), 0.995%. With `CN(Cc1ccccn1)C(=O)CC1CCOc2ccccc21` (centres undefined), the cytotoxicity at 10 µM amounted to 11.6%. To `Cc1noc(C)c1CCC(=O)N1CCn2cccc2C1C` (centres undefined) belongs -0.376%.

For `N#Cc1ccc(SCCC(=O)Nc2ccc(CC(N)=O)cc2)cc1`, the cytotoxicity at 10 µM was -5.25%. With `Cc1ccc(N2C[C@@H]3OCCN(Cc4c(C)noc4C)[C@@H]3C2)nn1`, the cytotoxicity at 10 µM is -1.62%. With `CCCc1nc2c(c(C)c(C)n2Cc2ccncc2)c(N)c1CC` the figure was 14.3%; with `Cc1cc(C)c2ncc(C#N)c(N3CCS(=O)(=O)CC3)c2c1`, -8.17%. To `COCc1nc(C)cc(Nc2ccc3c(c2)CC(=O)N3)n1` belongs 1.41%.

In the case of `CC(=O)c1ccc(N2CCC3(CC2)CC(=O)N(C)C3)nc1`, the cytotoxicity at 10 µM was -1.66%. With `CC(C)NC(=O)c1cc(Br)cc(S(=O)(=O)N2CCOCC2)c1F` the figure was 6.17%. In the case of `CCn1nc(C)c(NC(=O)CN(C)C(C)c2ccon2)c1C` (centres undefined), the cytotoxicity at 10 µM was -147%.

As for `COc1ccc(CNC(Cc2ccsc2)c2ccc(C)cn2)cc1OC` (centres undefined), the cytotoxicity at 10 µM is -4.88%. To `O=C(NCCc1cccnc1)Nc1cc(C(F)(F)F)c[nH]c1=O` belongs -12.2%; to `O=C(NCCC1=CCCCC1)c1cc(-c2ccc(O)cc2)n[nH]1`, 38.8%; to `CCC1CN(C(=O)c2cccc(OCc3cscn3)c2)CCO1` (centres undefined), -7.51%. With `O=C(c1cc(C2CC2)[nH]n1)N1CCN(Cc2ccc3c(c2)OCO3)CC1` the figure was -2.32%; with `CN(C)C(=O)N1CCN(CCn2nc3ccccn3c2=O)CC1`, 0.562%; with `Cc1nc(Nc2cnccn2)cc(C2CCCN(C(C)C)C2)n1` (centres undefined), -9.03%.

Take `Cn1cnnc1Sc1ccc(NC(=O)C2CC2)cc1Cl`: the cytotoxicity at 10 µM worked out at 0.118%.

`CN(Cc1cc(=O)c(O)co1)C1CCCN(c2ccccc2)C1` (centres undefined): the cytotoxicity at 10 µM is -3.17%. With `CC(C)COC1CCN(C(=O)c2ccc(C(F)(F)F)[nH]c2=O)CC1` the figure was 0.0436%; with `CN(C(=O)c1cnc(N2CCOCC2)nc1)C1Cc2ccccc2C1`, -3.97%. Take `CC(C)CNC(=O)CNC(=O)Nc1cccc(Cl)c1-n1cccn1`: the cytotoxicity at 10 µM was -2.45%.

`N#Cc1ccc(N2CCN(C(=O)c3cc(C4CC4)[nH]n3)CC2)c(F)c1`: the cytotoxicity at 10 µM was 1.94%. On to `Cc1cc(N2CCCC2c2cc(Nc3cnccn3)nc(C)n2)ncn1` (centres undefined), for which the cytotoxicity at 10 µM was -14%. To `CC(=O)c1cn(CC(=O)N2CCC3(CC2)OCCO3)c2ccccc12` belongs 0.436%. To `Cc1ccc(C(=O)NCCCNS(C)(=O)=O)cc1C` belongs -1.66%; to `Cc1noc(CCCC(=O)NC(C)c2nnc3n2CCCCC3)n1` (centres undefined), 3.21%; to `Cc1ccc(F)c(S(=O)(=O)Nc2cn(C)cc(Br)c2=O)c1`, -7.73%. Regarding `CSCC[C@@H](CO)n1ccnc1-c1nccn1C`, the cytotoxicity at 10 µM was -2.84%.

Source of the values: ChEMBL document CHEMBL4513216, “Probing the Open Global Health Chemical Diversity Library for Multistage-Active Starting Points for Next-Generation Antimalarials” (ACS Infect Dis, 2020).
